One series relates to Plasmodium falciparum. As to the kind of experiment: Antiplasmodial activity against chloroquine-sensitive Plasmodium falciparum D10. Type of series: functional, organism-based. A digest of the protocol: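 Asexual erythrocytic-stage P. falciparum kept in continuous in vitro culture (Trager–Jensen). Activity measured by the parasite lactate dehydrogenase assay, with chloroquine diphosphate as reference drug.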

Another series deals with CHO. As to the kind of experiment: Cytotoxicity against CHO cells by MTT assay. Type of series: cell-based, Cricetulus griseus. A digest of the protocol:
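Chinese hamster ovary (CHO) cells; growth and survival measured by MTT assay. Samples run in triplicate on one occasion, with emetine dihydrochloride as reference drug.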
In general terms: Tetrazolium assays rely on reduction of a dye to a coloured formazan, in cell work by metabolically active cells.

Series [1] in a line: Selectivity index, ratio of IC50 for CHO cells to IC50 for chloroquine-sensitive Plasmodium falciparum D10. It is filed as toxicity, cell-based. The settings on record: hamster; read-out: Ratio IC50.
Where [2] appears, read: Plasmodium falciparum, D10, read-out: IC50.
The mark [3] stands for this setting: Cricetulus griseus, CHO, read-out: IC50.

Take `COc1cc2ccc(=O)oc2cc1O` [SCOPOLETIN]: the half-maximal inhibitory concentration (IC50) in the series with Plasmodium falciparum (setting [2]) was 494 µM; in the series with CHO (cho) it was “Not Active”.

For the compound `COc1cc(O)c2c(c1CC=C(C)C)OC[C@@](O)(c1ccc(O)c(CC=C(C)C)c1OC)C2=O` [SOPHONOROL F], the IC50 in the series with Plasmodium falciparum (setting [2]) worked out at 41 µM. The selectivity ratio in series [1] was found to be 3.

As to `O=C(/C=C/c1ccc(O)cc1)c1ccc(O)cc1O` [ISOLIQUIRITIGENIN], the IC50 was 32 µM in the series with Plasmodium falciparum (setting [2]) and 45.9 µM with CHO (setting [3]). In addition, the selectivity ratio in series [1] was found to be 1.

Take `O=c1c(-c2ccc(O)cc2)coc2c(O)c(O)ccc12`: the IC50 in the series on Plasmodium falciparum (setting [2]) is 17.8 µM; in the series on CHO (cho), “Not Active”.

For the compound `Oc1ccc2c(c1)OC[C@@H]1c3cc4c(cc3O[C@H]21)OCO4` [(+)-MAACKIAIN], the IC50 in the series on Plasmodium falciparum (setting [2]) is 177 µM; in the series on CHO (cho) it was “Not Active”.

Turning to `COc1c([C@]2(O)COc3cc(O)cc(O)c3C2=O)ccc2c1C=CC(C)(CO)O2` (stereo not given in full) [SOPHORONOL B], the IC50 result in the series on Plasmodium falciparum and in the series on CHO (cho) was “Not Active” each time.

Turning to `COc1c(C2(O)COc3cc(O)cc(O)c3C2=O)ccc2c1C=CC(C)(C)O2` (stereo not given) [SOPHORONOL], the IC50 was determined as 114 µM in the series on Plasmodium falciparum (setting [2]) and 223 µM in the series on CHO (setting [3]). Besides, the selectivity ratio in series [1] was determined as 2.

Regarding `COc1c([C@]2(O)COc3c4c(cc(O)c3C2=O)OC(C)(C)CC4)ccc2c1CCC(C)(C)O2` [SOPHONOROL C], the concentration for half-maximal inhibition (IC50) is 12.9 µM with Plasmodium falciparum (setting [2]) and “Not Active” with CHO (cho).

`COc1c(O)cc([C@]2(O)COc3cc(O)cc(O)c3C2=O)c(OC)c1CC=C(C)C` [SOPHONOROL D]: the values for the concentration for half-maximal inhibition (IC50) in the series on Plasmodium falciparum (setting [2]) and in the series on CHO (setting [3]) were 106 µM and 172 µM, respectively. Besides, the selectivity ratio in series [1] stood at 2.

Take `COc1ccc([C@]2(O)COc3c(CC=C(C)C)c(O)cc(O)c3C2=O)c(OC)c1CC=C(C)C` [SOPHONOROL E]: the values for the half-maximal inhibitory concentration (IC50) in the series on Plasmodium falciparum (setting [2]) and with CHO (setting [3]) were 12.8 µM and 169 µM, respectively. Further, the selectivity ratio in series [1] was 13.

`CC[C@H]1CN2CCc3cc(OC)c(OC)cc3[C@@H]2C[C@@H]1C[C@H]1NCCc2cc(OC)c(OC)cc21` [EMETINE]: the IC50 in the series with CHO (setting [3]) came out at 0.12 µM.

On to `CC1(C)C=Cc2c(ccc([C@]3(O)COc4cc(O)cc(O)c4C3=O)c2O)O1` [SOPHORONOL A], for which the concentration for half-maximal inhibition (IC50) entry with Plasmodium falciparum and in the series on CHO (cho) was “Not Active” each time.

For the compound `O=c1cc(-c2ccc(O)c(O)c2)oc2cc(O)ccc12`, the IC50 turned out to be 19.3 µM with Plasmodium falciparum (setting [2]) and 49.3 µM with CHO (setting [3]). Also, the selectivity ratio in series [1] came to 3.

As usually defined, the IC50 is the midpoint of a concentration-inhibition curve.

The values above are taken from ChEMBL document CHEMBL1152411, “Antiplasmodial isoflavanones from the roots of Sophora mollis” (J Nat Prod, 2009).
